ChEMBL document CHEMBL1132764, “Solution-phase combinatorial synthesis and evaluation of piperazine-2,5-dione derivatives” (2000)
In brackets after ≈: the same amount, converted by molar mass.

Columns and labels:
Artemia salina [1] = test: (§1) Compound was tested for brine shrimp (Artemia salina) toxicity measured as the lowest value at which severe inhibition of nauplii movement was observed; assay type: functional
How it was run: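 Artemia salina eggs held 24 h in artificial seawater; about 20 nauplii per well in 980 µL brine. Compound added as 1-100 µg in 20 µL DMSO, top concentration 100 µg/mL, each concentration in quadruplicate. Incubated 24 h at 26 °C. Larvae scored against DMSO controls (control deaths <10%). Assay conditions validated with caffeine.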

Artemia salina [2] = test: as §1; assay type: functional; conditions: read-out: LD50 (the source's name)
How it was run: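 Artemia salina eggs held 24 h in artificial seawater; about 20 nauplii per well in 980 µL brine. Compound added at 1-100 µg in 20 µL DMSO, top level 100 µg/mL (solubility limit), each concentration in quadruplicate. Incubated 24 h at 26 °C. Nauplii movement inhibition and survival scored against DMSO controls, with control deaths <10%.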

Structure (SMILES)	lowest concentration causing severe inhibition of nauplii movement (Artemia salina [1])	LC50 (Artemia salina [2])
C/C=C/C=c1\[nH]c(=O)/c(=C/C(C)C)[nH]c1=O	>100 µg/mL	
COc1cc(OC)c(/C=c2\[nH]c(=O)/c(=C/c3ccc(OC)c(OC)c3)[nH]c2=O)c(OC)c1	>100 µg/mL	
COc1cc(OC)c(/C=c2\[nH]c(=O)/c(=C/c3cc(OC)c(OC)c(OC)c3)[nH]c2=O)c(OC)c1	>100 µg/mL	
C/C=c1\[nH]c(=O)/c(=C/CCCCC)[nH]c1=O	>100 µg/mL	
COc1cc(/C=c2\[nH]c(=O)/c(=C/c3c[nH]c4ccccc34)[nH]c2=O)cc(OC)c1	>100 µg/mL	
COc1cc(OC)c(/C=c2\[nH]c(=O)/c(=C/c3c[nH]c4ccccc34)[nH]c2=O)c(OC)c1	>100 µg/mL	
O=c1[nH]/c(=C\c2ccc(O)cc2)c(=O)[nH]/c1=C\c1ccccc1	>100 µg/mL	
COc1ccc(/C=c2\[nH]c(=O)/c(=C/c3ccc(Cl)cc3)[nH]c2=O)cc1	>100 µg/mL	
O=c1[nH]/c(=C\c2ccc(Cl)cc2)c(=O)[nH]/c1=C\c1ccc(Cl)cc1	>100 µg/mL	
O=c1[nH]/c(=C\c2c[nH]c3ccccc23)c(=O)[nH]/c1=C\c1cccs1	>100 µg/mL	
O=c1[nH]/c(=C\c2ccccc2[N+](=O)[O-])c(=O)[nH]/c1=C\c1ccc([N+](=O)[O-])cc1	>100 µg/mL	
CC/C=c1\[nH]c(=O)/c(=C/CCCCC)[nH]c1=O	100 µg/mL	
CC/C=c1\[nH]c(=O)c(=CC=Cc2ccccc2)[nH]c1=O	>100 µg/mL	
C/C=c1\[nH]c(=O)/c(=C/C=C/C)[nH]c1=O	>100 µg/mL	
COc1cc(/C=c2\[nH]c(=O)/c(=C/c3ccccn3)[nH]c2=O)cc(OC)c1OC	100 µg/mL	
C/C=C/C=c1\[nH]c(=O)/c(=C/C=C/C)[nH]c1=O	>100 µg/mL	
O=c1[nH]/c(=C\c2ccccc2)c(=O)[nH]/c1=C\c1ccccc1	>100 µg/mL	
COc1cc(OC)c(/C=c2\[nH]c(=O)/c(=C/c3c(OC)cc(OC)cc3OC)[nH]c2=O)c(OC)c1	100 µg/mL	
COc1cc(/C=c2\[nH]c(=O)/c(=C/c3ccc(OC)c(OC)c3)[nH]c2=O)cc(OC)c1	>100 µg/mL	
COc1ccc(/C=c2\[nH]c(=O)/c(=C/c3cc(OC)c(OC)c(OC)c3)[nH]c2=O)cc1OC	100 µg/mL	
COc1ccc(/C=c2\[nH]c(=O)/c(=C/c3ccccc3[N+](=O)[O-])[nH]c2=O)cc1	>100 µg/mL	

Structure (SMILES)	lowest concentration causing severe inhibition of nauplii movement (Artemia salina [1])	LC50 (Artemia salina [2])
COc1ccc(/C=c2\[nH]c(=O)/c(=C/c3c[nH]c4ccccc34)[nH]c2=O)cc1OC	>100 µg/mL	
C/C=c1\[nH]c(=O)c(=CC=Cc2ccccc2)[nH]c1=O	>100 µg/mL	
O=c1[nH]/c(=C\c2c[nH]c3ccccc23)c(=O)[nH]/c1=C\c1c[nH]c2ccccc12	>100 µg/mL	
COc1ccc(/C=c2\[nH]c(=O)/c(=C/c3ccc(OC)cc3)[nH]c2=O)cc1	>100 µg/mL	
COc1cc(OC)c(/C=c2\[nH]c(=O)/c(=C/c3ccccn3)[nH]c2=O)c(OC)c1	>100 µg/mL	
C/C=c1\[nH]c(=O)/c(=C/CC)[nH]c1=O	>100 µg/mL	
O=c1[nH]/c(=C\c2ccc([N+](=O)[O-])cc2)c(=O)[nH]/c1=C\c1ccc([N+](=O)[O-])cc1	>100 µg/mL	
C/C=c1\[nH]c(=O)/c(=C/C)[nH]c1=O	100 µg/mL	
COc1cc(/C=c2\[nH]c(=O)/c(=C/c3cc(OC)c(OC)c(OC)c3)[nH]c2=O)cc(OC)c1	100 µg/mL	
O=c1[nH]/c(=C\c2ccccn2)c(=O)[nH]/c1=C\c1ccccn1	100 µg/mL	
COc1cc(/C=c2\[nH]c(=O)/c(=C/c3cc(OC)c(OC)c(OC)c3)[nH]c2=O)cc(OC)c1OC	>100 µg/mL	
C/C=C/C=c1\[nH]c(=O)/c(=C/CCCCC)[nH]c1=O	100 µg/mL	
COc1cc(OC)c(/C=c2\[nH]c(=O)/c(=C/c3cccs3)[nH]c2=O)c(OC)c1	>100 µg/mL	
CC(C)/C=c1\[nH]c(=O)/c(=C/C(C)C)[nH]c1=O	>100 µg/mL	
COc1cc(/C=c2\[nH]c(=O)/c(=C/c3cccs3)[nH]c2=O)cc(OC)c1OC	>100 µg/mL	
CC/C=c1\[nH]c(=O)/c(=C/CC)[nH]c1=O	>100 µg/mL	
COc1ccc(/C=c2\[nH]c(=O)/c(=C/c3ccc(OC)c(OC)c3)[nH]c2=O)cc1OC	>100 µg/mL	
COc1ccc(/C=c2\[nH]c(=O)/c(=C/c3ccccn3)[nH]c2=O)cc1OC		60 mg/L (≈ 171 µM)
O=c1[nH]/c(=C\c2ccccc2[N+](=O)[O-])c(=O)[nH]/c1=C\c1ccccc1	>100 µg/mL	
O=c1[nH]/c(=C\c2c[nH]c3ccccc23)c(=O)[nH]/c1=C\c1ccccn1	>100 µg/mL	
COc1cc(/C=c2\[nH]c(=O)/c(=C/c3cc(OC)cc(OC)c3)[nH]c2=O)cc(OC)c1	>100 µg/mL	

Structure (SMILES)	lowest concentration causing severe inhibition of nauplii movement (Artemia salina [1])	LC50 (Artemia salina [2])
COc1cc(/C=c2\[nH]c(=O)/c(=C/c3c[nH]c4ccccc34)[nH]c2=O)cc(OC)c1OC	100 µg/mL	
O=c1[nH]/c(=C\c2ccccc2[N+](=O)[O-])c(=O)[nH]/c1=C\c1ccccc1[N+](=O)[O-]	>100 µg/mL	
COc1cc(/C=c2\[nH]c(=O)/c(=C/c3c(OC)cc(OC)cc3OC)[nH]c2=O)cc(OC)c1	100 µg/mL	
O=c1[nH]/c(=C\c2cccs2)c(=O)[nH]/c1=C\c1cccs1	>100 µg/mL	
O=c1[nH]/c(=C\c2ccccc2[N+](=O)[O-])c(=O)[nH]/c1=C\c1ccc(Cl)cc1	>100 µg/mL	
CCCCC/C=c1\[nH]c(=O)/c(=C/CCCCC)[nH]c1=O	100 µg/mL	
C/C=C/C=c1\[nH]c(=O)/c(=C/CC)[nH]c1=O	>100 µg/mL	
O=c1[nH]/c(=C\c2ccc([N+](=O)[O-])cc2)c(=O)[nH]/c1=C\c1ccccc1	>100 µg/mL	
O=c1[nH]/c(=C\c2ccc([N+](=O)[O-])cc2)c(=O)[nH]/c1=C\c1ccc(Cl)cc1	>100 µg/mL	
COc1cc(/C=c2\[nH]c(=O)/c(=C/c3ccccn3)[nH]c2=O)cc(OC)c1		36 mg/L (≈ 102 µM)
O=c1[nH]/c(=C\c2cccs2)c(=O)[nH]/c1=C\c1ccccn1	100 µg/mL	
COc1ccc(/C=c2\[nH]c(=O)/c(=C/c3ccc([N+](=O)[O-])cc3)[nH]c2=O)cc1	>100 µg/mL	
CCCCC/C=c1\[nH]c(=O)/c(=C/C(C)C)[nH]c1=O	>100 µg/mL	
O=c1[nH]/c(=C\c2ccc(Cl)cc2)c(=O)[nH]/c1=C\c1ccccc1	>100 µg/mL	
CC/C=c1\[nH]c(=O)/c(=C/C(C)C)[nH]c1=O	>100 µg/mL	
COc1ccc(/C=c2\[nH]c(=O)/c(=C/c3ccccc3)[nH]c2=O)cc1	>100 µg/mL	
COc1cc(/C=c2\[nH]c(=O)/c(=C/c3cccs3)[nH]c2=O)cc(OC)c1		18 mg/L (≈ 50.5 µM)
CC(C)/C=c1\[nH]c(=O)c(=CC=Cc2ccccc2)[nH]c1=O	>100 µg/mL	
COc1ccc(/C=c2\[nH]c(=O)/c(=C/c3cccs3)[nH]c2=O)cc1OC	>100 µg/mL	
